Measured values published in ChEMBL document CHEMBL1671716, “Antimicrobial susceptibility patterns for recent clinical isolates of anaerobic bacteria in South Korea” (2010).

Tests used:
Eggerthella lenta [1] = experiment: Antimicrobial activity against Eubacterium lentum assessed as percent resistant isolates after 48 hrs by agar dilution method; assay type: functional
Method in brief: (§1)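 CLSI agar dilution on recent Korean clinical anaerobe isolates. Inoculum 10^5 CFU per spot by replicator. Plates incubated in an anaerobic chamber at 37°C for 48 h. For piperacillin plus tazobactam, tazobactam was held constant at 4 μg/ml. Resistance and susceptibility rates derived from MICs.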

[2] = test system: Bacteroides thetaiotaomicron; experiment: Antimicrobial activity against Bacteroides thetaiotaomicron assessed as percent susceptible isolates after 48 hrs by agar dilution method; assay type: functional
[3] = test system: Peptoniphilus asaccharolyticus; experiment: Antimicrobial activity against Peptoniphilus asaccharolyticus after 48 hrs by agar dilution method; assay type: functional
Method in brief: (§2)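 CLSI agar dilution (M11-A7); inoculum 10^5 CFU applied by replicator; plates incubated anaerobically 48 h at 37°C. For piperacillin-tazobactam, tazobactam held constant at 4 μg/ml.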

Schaalia meyeri [4] = experiment: Antimicrobial activity against Actinomyces meyeri assessed as percent susceptible isolates after 48 hrs by agar dilution method; assay type: functional
Actinomyces israelii [5] = experiment: Antimicrobial activity against Actinomyces israelii after 48 hrs by agar dilution method; assay type: functional
Method in brief: (§3)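 MICs on clinical anaerobe isolates by the CLSI agar dilution method. Inoculum of 10^5 CFU applied with a Steers replicator. Plates incubated 48 h at 37°C in an anaerobic chamber.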

Schaalia meyeri [6] = experiment: Antimicrobial activity against Actinomyces meyeri after 48 hrs by agar dilution method; assay type: functional; method in brief: as §3
Phocaeicola vulgatus [7] = experiment: Antimicrobial activity against Bacteroides vulgatus assessed as percent resistant isolates after 48 hrs by agar dilution method; assay type: functional; method in brief: as §1
Fusobacterium necrogenes = experiment: Antimicrobial activity against Fusobacterium necrogenes after 48 hrs by agar dilution method; assay type: functional; method in brief: as §2
Prevotella bivia [8] = experiment: Antimicrobial activity against Prevotella bivia assessed as percent resistant isolates after 48 hrs by agar dilution method; assay type: functional; method in brief: as §1
[9] = test system: Peptoniphilus asaccharolyticus; experiment: Antimicrobial activity against Peptoniphilus asaccharolyticus assessed as percent resistant isolates after 48 hrs by agar dilution method; assay type: functional; method in brief: as §1
Hoylesella oralis = experiment: Antimicrobial activity against Prevotella oralis assessed as percent susceptible isolates after 48 hrs by agar dilution method; assay type: functional
Method in brief: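 CLSI agar dilution MIC testing of clinical isolates. 10^5 CFU spotted by replicator, plates incubated 48 h at 37°C in an anaerobic chamber. Susceptibility rates derived from the MICs.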

Parvimonas micra [10] = experiment: Antimicrobial activity against Peptostreptococcus micros assessed as percent susceptible isolates after 48 hrs by agar dilution method; assay type: functional; method in brief: as §1
Schaalia odontolytica [11] = experiment: Antimicrobial activity against Actinomyces odontolyticus after 48 hrs by agar dilution method; assay type: functional; method in brief: as §3
Bacteroides caccae [12] = experiment: Antimicrobial activity against Bacteroides caccae assessed as percent susceptible isolates after 48 hrs by agar dilution method; assay type: functional
Bifidobacterium sp. [13] = experiment: Antimicrobial activity against Bifidobacterium sp. assessed as percent susceptible isolates after 48 hrs by agar dilution method; assay type: functional; method in brief: as §2
Bifidobacterium sp. [14] = experiment: Antimicrobial activity against Bifidobacterium sp. assessed as percent resistant isolates after 48 hrs by agar dilution method; assay type: functional; method in brief: as §1
Parvimonas micra [15] = experiment: Antimicrobial activity against Peptostreptococcus micros after 48 hrs by agar dilution method; assay type: functional; method in brief: as §2
Clostridium perfringens = experiment: Antimicrobial activity against Clostridium perfringens assessed as percent susceptible isolates after 48 hrs by agar dilution method; assay type: functional
Prevotella intermedia [16] = experiment: Antimicrobial activity against Prevotella intermedia after 48 hrs by agar dilution method; assay type: functional; method in brief: as §2
Prevotella intermedia [17] = experiment: Antimicrobial activity against Prevotella intermedia assessed as percent susceptible isolates after 48 hrs by agar dilution method; assay type: functional; method in brief: as §2
Bacteroides fragilis = experiment: Antimicrobial activity against Bacteroides fragilis assessed as percent resistant isolates after 48 hrs by agar dilution method; assay type: functional; method in brief: as §1
Anaerococcus prevotii = experiment: Antimicrobial activity against Anaerococcus prevotii assessed as percent susceptible isolates after 48 hrs by agar dilution method; assay type: functional
Phocaeicola vulgatus [18] = experiment: Antimicrobial activity against Bacteroides vulgatus assessed as percent susceptible isolates after 48 hrs by agar dilution method; assay type: functional
Bacteroides ovatus [19] = experiment: Antimicrobial activity against Bacteroides ovatus after 48 hrs by agar dilution method; assay type: functional; method in brief: as §3
Actinomyces naeslundii [20] = experiment: Antimicrobial activity against Actinomyces naeslundii assessed as percent resistant isolates after 48 hrs by agar dilution method; assay type: functional; method in brief: as §1
Schaalia odontolytica [21] = experiment: Antimicrobial activity against Actinomyces odontolyticus assessed as percent resistant isolates after 48 hrs by agar dilution method; assay type: functional; method in brief: as §1
Actinomyces naeslundii [22] = experiment: Antimicrobial activity against Actinomyces naeslundii assessed as percent susceptible isolates after 48 hrs by agar dilution method; assay type: functional
Bacteroides caccae [23] = experiment: Antimicrobial activity against Bacteroides caccae after 48 hrs by agar dilution method; assay type: functional; method in brief: as §3
Schaalia meyeri [24] = experiment: Antimicrobial activity against Actinomyces meyeri assessed as percent resistant isolates after 48 hrs by agar dilution method; assay type: functional; method in brief: as §1
Fusobacterium nucleatum = experiment: Antimicrobial activity against Fusobacterium nucleatum after 48 hrs by agar dilution method; assay type: functional; method in brief: as §2
Eubacterium sp. [25] = experiment: Antimicrobial activity against Eubacterium sp. assessed as percent resistant isolates after 48 hrs by agar dilution method; assay type: functional; method in brief: as §1
Bacteroides ovatus [26] = experiment: Antimicrobial activity against Bacteroides ovatus assessed as percent resistant isolates after 48 hrs by agar dilution method; assay type: functional; method in brief: as §1
Prevotella bivia [27] = experiment: Antimicrobial activity against Prevotella bivia assessed as percent susceptible isolates after 48 hrs by agar dilution method; assay type: functional; method in brief: as §2
Fusobacterium varium = experiment: Antimicrobial activity against Fusobacterium varium after 48 hrs by agar dilution method; assay type: functional; method in brief: as §2
[28] = test system: Porphyromonas asaccharolytica; experiment: Antimicrobial activity against Porphyromonas asaccharolytica after 48 hrs by agar dilution method; assay type: functional; method in brief: as §2
Finegoldia magna [29] = experiment: Antimicrobial activity against Finegoldia magna after 48 hrs by agar dilution method; assay type: functional; method in brief: as §2
Eubacterium sp. [30] = experiment: Antimicrobial activity against Eubacterium sp. after 48 hrs by agar dilution method; assay type: functional; method in brief: as §2
Prevotella buccae [31] = experiment: Antimicrobial activity against Prevotella buccae after 48 hrs by agar dilution method; assay type: functional; details: Segatella buccae; method in brief: as §2
Finegoldia magna [32] = experiment: Antimicrobial activity against Finegoldia magna assessed as percent susceptible isolates after 48 hrs by agar dilution method; assay type: functional; method in brief: as §2
Prevotella buccae [33] = experiment: Antimicrobial activity against Prevotella buccae assessed as percent resistant isolates after 48 hrs by agar dilution method; assay type: functional, Segatella buccae; method in brief: as §1
[34] = test system: Parabacteroides distasonis; experiment: Antimicrobial activity against Bacteroides distasonis assessed as percent susceptible isolates after 48 hrs by agar dilution method; assay type: functional
Eggerthella lenta [35] = experiment: Antimicrobial activity against Eubacterium lentum assessed as percent susceptible isolates after 48 hrs by agar dilution method; assay type: functional; method in brief: as §2
Actinomyces israelii [36] = experiment: Antimicrobial activity against Actinomyces israelii assessed as percent susceptible isolates after 48 hrs by agar dilution method; assay type: functional
[37] = test system: Parabacteroides distasonis; experiment: Antimicrobial activity against Bacteroides distasonis assessed as percent resistant isolates after 48 hrs by agar dilution method; assay type: functional; method in brief: as §1
[38] = test system: Bacteroides thetaiotaomicron; experiment: Antimicrobial activity against Bacteroides thetaiotaomicron assessed as percent resistant isolates after 48 hrs by agar dilution method; assay type: functional; method in brief: as §1
Finegoldia magna [39] = experiment: Antimicrobial activity against Finegoldia magna assessed as percent resistant isolates after 48 hrs by agar dilution method; assay type: functional; method in brief: as §1
[40] = test system: Bacteroides thetaiotaomicron; experiment: Antimicrobial activity against Bacteroides thetaiotaomicron after 48 hrs by agar dilution method; assay type: functional; method in brief: as §3
Clostridioides difficile = experiment: Antimicrobial activity against Clostridium difficile assessed as percent susceptible isolates after 48 hrs by agar dilution method; assay type: functional

CCN1CCN(C(=O)N[C@@H](C(=O)N[C@@H]2C(=O)N3[C@@H]2SC(C)(C)[C@@H]3C(=O)O)c2ccccc2)C(=O)C1=O [PIPERACILLIN]
78%: Activity (Hoylesella oralis) | Activity (Prevotella bivia [27])
27%: Activity (Bacteroides fragilis)
8 µg/mL: MIC90 (Actinomyces israelii [5]) | MIC90 (Schaalia meyeri [6]) | MIC90 (Schaalia odontolytica [11]) | MIC50 (Prevotella intermedia [16]) | MIC90 (Eubacterium sp. [30])
≤ 0.06 µg/mL: MIC50 [3] | MIC90 [3] | MIC50 (Finegoldia magna [29])
0.06 µg/mL: MIC (Fusobacterium necrogenes) | MIC (Fusobacterium nucleatum) | MIC (Fusobacterium varium) | MIC [28]
128 µg/mL: MIC50 (Bacteroides ovatus [19]) | MIC50 (Bacteroides caccae [23]) | MIC90 (Prevotella buccae [31]) | MIC50 [40]
42%: Activity [2] | Activity (Bacteroides caccae [12]) | Activity (Phocaeicola vulgatus [18]) | Activity [34]
100%: Activity (Clostridium perfringens) | Activity (Prevotella intermedia [17]) | Activity (Anaerococcus prevotii) | Activity (Finegoldia magna [32]) | Activity (Clostridioides difficile)
> 256 µg/mL: MIC90 (Bacteroides ovatus [19]) | MIC90 (Bacteroides caccae [23]) | MIC90 [40]
16 µg/mL: MIC90 (Parvimonas micra [15]) | MIC90 (Prevotella intermedia [16]) | MIC50 (Prevotella buccae [31])
0%: Activity (Eggerthella lenta [1]) | Activity [9] | Activity (Parvimonas micra [10]) | Activity (Bifidobacterium sp. [14]) | Activity (Actinomyces naeslundii [20]) | Activity (Schaalia odontolytica [21]) | Activity (Schaalia meyeri [24]) | Activity (Eubacterium sp. [25]) | Activity (Finegoldia magna [39])
11%: Activity (Prevotella bivia [8]) | Activity (Prevotella buccae [33])
51%: Activity (Phocaeicola vulgatus [7]) | Activity (Bacteroides ovatus [26]) | Activity [37] | Activity [38]
0.125 µg/mL: MIC90 (Finegoldia magna [29])
0.25 µg/mL: MIC50 (Parvimonas micra [15])
1 µg/mL: MIC50 (Actinomyces israelii [5]) | MIC50 (Schaalia meyeri [6]) | MIC50 (Schaalia odontolytica [11]) | MIC50 (Eubacterium sp. [30])
92%: Activity (Schaalia meyeri [4]) | Activity (Bifidobacterium sp. [13]) | Activity (Actinomyces naeslundii [22]) | Activity (Eggerthella lenta [35]) | Activity (Actinomyces israelii [36])

CO[C@@]1(NC(=O)C2SC(=C(C(N)=O)C(=O)O)S2)C(=O)N2C(C(=O)O)=C(CSc3nnnn3C)CS[C@@H]21 (stereo not given in full) [CEFOTETAN]
4 µg/mL: MIC50 (Actinomyces israelii [5]) | MIC50 (Schaalia meyeri [6]) | MIC50 (Schaalia odontolytica [11]) | MIC50 (Parvimonas micra [15]) | MIC50 (Eubacterium sp. [30]) | MIC50 (Prevotella buccae [31])
2 µg/mL: MIC50 (Prevotella intermedia [16]) | MIC90 (Finegoldia magna [29])
86%: Activity (Phocaeicola vulgatus [7]) | Activity (Bacteroides ovatus [26]) | Activity [37] | Activity [38]
0%: Activity [9] | Activity (Finegoldia magna [39])
64 µg/mL: MIC90 (Actinomyces israelii [5]) | MIC90 (Schaalia meyeri [6]) | MIC90 (Schaalia odontolytica [11]) | MIC90 (Parvimonas micra [15]) | MIC90 (Eubacterium sp. [30]) | MIC90 (Prevotella buccae [31])
14%: Activity (Bacteroides fragilis)
85%: Activity (Schaalia meyeri [4]) | Activity (Bifidobacterium sp. [13]) | Activity (Actinomyces naeslundii [22]) | Activity (Eggerthella lenta [35]) | Activity (Actinomyces israelii [36])
83%: Activity (Clostridioides difficile)
17%: Activity (Prevotella bivia [8]) | Activity (Prevotella buccae [33])
16 µg/mL: MIC90 (Prevotella intermedia [16])
100%: Activity (Clostridium perfringens) | Activity (Prevotella intermedia [17]) | Activity (Anaerococcus prevotii) | Activity (Finegoldia magna [32])
0.25 µg/mL: MIC50 [3]
89%: Activity [2] | Activity (Bacteroides caccae [12]) | Activity (Phocaeicola vulgatus [18]) | Activity [34]
15%: Activity (Eggerthella lenta [1]) | Activity (Bifidobacterium sp. [14]) | Activity (Actinomyces naeslundii [20]) | Activity (Schaalia odontolytica [21]) | Activity (Schaalia meyeri [24]) | Activity (Eubacterium sp. [25])
1 µg/mL: MIC90 [3] | MIC50 (Finegoldia magna [29])
31%: Activity (Parvimonas micra [10])
> 128 µg/mL: MIC50 (Bacteroides ovatus [19]) | MIC90 (Bacteroides ovatus [19]) | MIC50 (Bacteroides caccae [23]) | MIC90 (Bacteroides caccae [23]) | MIC50 [40] | MIC90 [40]
72%: Activity (Hoylesella oralis) | Activity (Prevotella bivia [27])
0.06 µg/mL: MIC (Fusobacterium necrogenes) | MIC (Fusobacterium nucleatum) | MIC (Fusobacterium varium) | MIC [28]
